Calls of active or inactive are those of the source. No cut-off for these calls is given here. Starred links: 1 amine or outer side, 2 acyl side, 3 side chain; linkers in the order of their positions; H or OH if unused. Positions of bridges follow the written chain, without caps; N, C: chain ends. Non-standard residues stand in square brackets, D forms with d. Residues, ends and D or L forms follow the SMILES beside them. N(4-F-Bzl)Gly = O=C(O)CNCc1ccc(F)cc1; X1 = O=C(CN(CCCO)[*:1])[*:2]
Legend:
[1] = Plasma concentration in Slc:ICR mouse at 100 ng/g, iv measured immediately by LC-MS/MS analysis; format: ADME, organism-based; conditions: in vivo
Method in brief: (§1)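 Male ICR mice (30 g) were given 100 ng/g i.v. via the tail vein. Blood was taken by cardiac puncture immediately and at 5, 15 and 30 min; CSF was taken at 30 min or 12 h. Plasma was deproteinized with acetonitrile/methanol 1:1 containing [13C6,15N]OT internal standard and analysed by LC-MS/MS (C8 column, SRM).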

[2] = tested on: Mus musculus; assay: Cognition enhancing effect in CD38KOCC Slc:ICR mouse model of autism spectrum disorder assessed as sucrose consumption over water at 100 ng/ml, ip administered as single dose measured after 60 mins relative to control (reference value: 0.46 +/- 0.04); format: functional
[3] = Half life in Slc:ICR mouse plasma during slow phase at 100 ng/g, iv measured for 15 to 60 mins by LC-MS/MS analysis; format: ADME, organism-based; method in brief: as §1
[4] = biological target: T1, Oxytocin receptor (Homo sapiens) (UniProt P30559); assay: Displacement of [3H]OT from recombinant human OTR expressed in HEK293 cell membranes assessed as dissociation rate constant for [3H]OT binding
T1 sequence (whole entry): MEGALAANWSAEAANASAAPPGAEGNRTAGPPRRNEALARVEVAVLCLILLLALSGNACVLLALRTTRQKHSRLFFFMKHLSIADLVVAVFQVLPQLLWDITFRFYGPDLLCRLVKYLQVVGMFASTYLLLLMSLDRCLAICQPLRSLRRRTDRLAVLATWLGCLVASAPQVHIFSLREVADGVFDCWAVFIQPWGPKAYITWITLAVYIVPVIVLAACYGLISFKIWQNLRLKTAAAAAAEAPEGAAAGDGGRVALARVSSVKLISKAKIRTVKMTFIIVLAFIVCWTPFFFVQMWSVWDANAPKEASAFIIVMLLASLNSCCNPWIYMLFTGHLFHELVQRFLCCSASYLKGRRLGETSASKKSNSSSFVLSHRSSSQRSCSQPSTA
Method in brief: (§2)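 Membranes from HEK-293 cells stably expressing human OTR (5 µg/well) in 50 mM Tris, 10 mM MgCl2, 0.1% BSA, pH 7.4. [3H]OT added at 200 pM, 500 pM and 1 nM; bound and free separated by rapid filtration at multiple time points to build association curves. Kon and Koff fitted; t1/2 from Koff = ln2/t1/2. Two experiments, each in duplicate.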

[5] = biological target: T2, Vasopressin V1b receptor (Homo sapiens, UniProt P47901); assay: Agonist activity at recombinant human V1b receptor expressed in HEK293 cells assessed as increase in intracellular calcium level measured at 3 secs interval for 5 mins by fura-2/AM dye based micro spectrofluorometric method; format: cell-based
T2 sequence (P47901 whole entry): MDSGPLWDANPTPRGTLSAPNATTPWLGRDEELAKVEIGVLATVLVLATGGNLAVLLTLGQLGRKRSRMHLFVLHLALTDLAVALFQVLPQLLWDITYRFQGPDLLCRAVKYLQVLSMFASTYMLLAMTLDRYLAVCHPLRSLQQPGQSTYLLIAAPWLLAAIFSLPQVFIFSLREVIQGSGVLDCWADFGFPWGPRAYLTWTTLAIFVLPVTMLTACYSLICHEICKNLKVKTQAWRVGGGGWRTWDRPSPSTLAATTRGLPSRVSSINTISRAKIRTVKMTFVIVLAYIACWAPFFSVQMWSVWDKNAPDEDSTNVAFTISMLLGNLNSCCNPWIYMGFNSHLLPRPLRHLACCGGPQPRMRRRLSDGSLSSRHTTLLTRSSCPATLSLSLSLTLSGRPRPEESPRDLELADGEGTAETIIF

[6] = tested on: Mus musculus; assay: Cognition enhancing effect in CD38 knock out Slc:ICR mouse sire model of autism spectrum disorder assessed as latency time to retrieve pups by sires at 100 ng/ml, ip administered as single dose measured after 30 mins by parental retrieval test (reference value: 600 sec); format: functional
[7] = species: Homo sapiens; assay: Selectivity ratio of EC50 for recombinant human V1a receptor expressed in HEK293 cells to EC50 for recombinant human OTR expressed in HEK293 cells; format: cell-based
Method in brief: (§3)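 Agonist response measured in HEK-293 cells stably expressing human OTR, V1aR or V1bR, loaded with 1 µM fura-2/AM for 30 min at 37 °C, washed in HEPES-buffered saline pH 7.4. F340/F380 ratio read every 3 s for 5 min at 37 °C, normalized to baseline and to maximal OT (OTR) or AVP (V1aR, V1bR) response; EC50 taken from these curves. n = 3, 20 cells per dish.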

[8] = tested on: Mus musculus; assay: Cognition enhancing effect in CD38 knock out Slc:ICR mouse sire model of autism spectrum disorder assessed as latency time to retrieve pups by sires at 100 ng/ml, ip administered as single dose measured after 5 hrs by parental retrieval test (reference value: 233 +/- 68 sec); format: functional
[9] = biological target: T1, Oxytocin receptor (Homo sapiens); assay: Displacement of [3H]OT from recombinant human OTR expressed in HEK293 cell membranes assessed as association rate constant for [3H]OT binding; method in brief: as §2
[10] = Drug level in Slc:ICR mouse cerebrospinal fluid at 100 ng/g, iv measured after 30 mins by LC-MS/MS analysis; format: ADME, organism-based; method in brief: as §1
[11] = biological target: Vasopressin V1a receptor (Homo sapiens, UniProt P37288); assay: Agonist activity at recombinant human V1a receptor expressed in HEK293 cells assessed as increase in intracellular calcium level measured at 3 secs interval for 5 mins by fura-2/AM dye based micro spectrofluorometric method; format: cell-based
Vasopressin V1a receptor, sequence (P37288 whole entry): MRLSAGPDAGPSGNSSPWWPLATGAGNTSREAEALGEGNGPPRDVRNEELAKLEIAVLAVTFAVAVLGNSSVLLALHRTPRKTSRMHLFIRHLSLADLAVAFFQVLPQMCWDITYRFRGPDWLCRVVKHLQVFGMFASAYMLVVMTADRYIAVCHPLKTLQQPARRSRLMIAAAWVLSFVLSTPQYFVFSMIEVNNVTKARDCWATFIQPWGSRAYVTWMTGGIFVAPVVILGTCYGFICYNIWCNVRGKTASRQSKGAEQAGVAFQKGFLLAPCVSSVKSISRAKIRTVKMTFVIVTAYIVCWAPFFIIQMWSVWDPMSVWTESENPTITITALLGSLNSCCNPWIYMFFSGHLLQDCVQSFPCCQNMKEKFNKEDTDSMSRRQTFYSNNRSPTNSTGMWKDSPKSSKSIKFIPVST

[12] = biological target: T3, Oxytocin receptor (Homo sapiens, UniProt P30559); assay: Agonist activity at recombinant human OTR expressed in HEK293 cells assessed as increase in intracellular calcium level measured at 3 secs interval for 5 mins by fura-2/AM dye based micro spectrofluorometric method; format: functional, cell-based
T3 sequence (P30559 whole entry): T1 sequence (whole entry)

[13] = tested on: Mus musculus; assay: Antidepressant-like activity in CD38KOCC Slc:ICR mouse model of autism spectrum disorder assessed as decrease in immobility time at 100 ng/ml, ip administered as single dose for 24 hrs prior to testing measured for last 4 mins of 6 mins test by tail suspension test
[14] = Drug level in Slc:ICR mouse cerebrospinal fluid at 100 ng/g, iv measured after 12 hrs by LC-MS/MS analysis; format: ADME, organism-based; method in brief: as §1
[15] = tested on: Mus musculus; assay: Antidepressant-like activity in CD38KOCC Slc:ICR mouse model of autism spectrum disorder assessed as immobility time at 100 ng/ml, ip administered as single dose for 30 mins prior to testing measured for last 4 mins of 6 mins test by tail suspension test (reference value: 74.2 +/- 2.9 sec); format: functional
[16] = tested on: Mus musculus; assay: Cognition enhancing effect in CD38KOCC Slc:ICR mouse model of autism spectrum disorder assessed as increase in sucrose consumption over water at 100 ng/ml, ip administered as single dose measured after 24 hrs; format: functional, organism-based
[17] = Half life in Slc:ICR mouse plasma during fast phase at 100 ng/g, iv measured for 15 mins by LC-MS/MS analysis; format: ADME, organism-based; method in brief: as §1
[18] = biological target: T3, Oxytocin receptor; assay: Displacement of [3H]OT from recombinant human OTR expressed in HEK293 cell membranes measured after 1 hr
[19] = tested on: Mus musculus; assay: Cognition enhancing effect in CD38 knock out Slc:ICR mouse sire model of autism spectrum disorder assessed as latency time to retrieve pups by sires at 100 ng/ml, ip administered as single dose measured after 12 hrs by parental retrieval test (reference value: 233 +/- 68 sec); format: functional
[20] = biological target: T1, Oxytocin receptor (Homo sapiens); assay: Displacement of [3H]OT from recombinant human OTR expressed in HEK293 cell membranes assessed as dissociation half life for [3H]OT binding; method in brief: as §2
[21] = Stability in mouse plasma assessed as parent compound remaining at 50 ng/ml measured after 2 hrs by LC-MS/MS analysis; format: ADME, cell-free; conditions: read-out: Stability
Method in brief: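 Pooled mouse plasma spiked to a final 50 ng/mL was incubated at 37 °C for 1–120 min, quenched with acetonitrile/methanol 1:1 plus internal standard, and analysed by LC-MS/MS. Percent of the initial concentration was calculated; 85–115% was taken as acceptable.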

[22] = species: Homo sapiens; assay: Selectivity ratio of EC50 for recombinant human V1b receptor expressed in HEK293 cells to EC50 for recombinant human OTR expressed in HEK293 cells; format: cell-based; method in brief: as §3
[23] = tested on: Mus musculus; assay: Cognition enhancing effect in CD38 knock out Slc:ICR mouse sire model of autism spectrum disorder assessed as latency time to retrieve pups by sires at 100 ng/ml, ip administered as single dose measured after 24 hrs by parental retrieval test (reference value: 233 +/- 68 sec); format: functional
[24] = tested on: Mus musculus; assay: Antidepressant-like activity in CD38KOCC Slc:ICR mouse model of autism spectrum disorder assessed as immobility time at 100 ng/ml, ip administered as single dose for 24 hrs prior to testing measured for last 4 mins of 6 mins test by tail suspension test (reference value: 56.5 +/- 18.8 sec)
[25] = tested on: Mus musculus; assay: Cognition enhancing effect in CD38KOCC Slc:ICR mouse model of autism spectrum disorder assessed as sucrose consumption over water at 100 ng/ml, ip administered as single dose measured after 24 hrs relative to control (reference value: 0.46 +/- 0.04); format: functional
[26] = Slc:ICR, cerebrospinal fluid, 100 ng/g, read-out: Drug uptake

Row | Cp [1] [ng/mL] | half-life [3] [min] | K [4] [min⁻¹] | EC50 [5] [nM] | K [9] | EC50 [11] [nM] | EC50 [12] [nM] | half-life [17] [min] | Ki [18] [nM] | T1/2 [20] [min] | remaining at 2 h, 50 ng/ml [21] [%] | Compound | Ratio [2] | Time [6] [s] | Ratio EC50 [7] | Time [8] [s] | Time [15] [s] | Time [19] [s] | Ratio EC50 [22] | Time [23] [s] | also measured
1 | 118 | 2.86 | 0.1 | 0.5 | 1.05 ×10⁸ /M/min | 2.2 | 0.028 | 2.84 | 0.51 | 6.38 | 85 to 115 | CC[C@H](C)[C@@H]1NC(=O)[C@H](Cc2ccc(O)cc2)NC(=O)[C@@H](N)CSSC[C@@H](C(=O)N(CC(=O)N[C@@H](CC(C)C)C(=O)NCC(N)=O)Cc2ccc(F)cc2)NC(=O)[C@H](CC(N)=O)NC(=O)[C@H](CCC(N)=O)NC1=O (H-CYIQNC[N(4-F-Bzl)Gly]LG-NH2; disulfide 1-6) | 0.79 | 297 | 75.3 | 381 | 149.5 | 155 | 17.5 | 413 | concentration at 0.5 h [10, 26]: 0.1 ng/mL; Activity [13]: inactive; concentration at 12 h [14, 26]: 0.38 ng/mL; Activity [16]: inactive
2 | 108 | 4.23 | 0.0175 | > 10 | 7.47 ×10⁶ /M/min | > 10 | 0.031 | 3.1 | 1.4 | 36.6 | 85 to 115 | CC[C@H](C)[C@@H]1NC(=O)[C@H](Cc2ccc(O)cc2)NC(=O)[C@@H](N)CSSC[C@@H](C(=O)N(CCCO)CC(=O)N[C@@H](CC(C)C)C(=O)NCC(N)=O)NC(=O)[C@H](CC(N)=O)NC(=O)[C@H](CCC(N)=O)NC1=O (H-CYIQNC[X1]LG-NH2; disulfide 1-6) | 0.72 | 346 | > 323 | 293 | 151.83 | 386 | > 322 | 100 | Time [24]: 157.3 s; Drug uptake ([10]; in vivo, 0.5 h, BLD = below limit of detection): Bld; Drug uptake ([14]; in vivo, 12 h, BLD = below limit of detection): Bld; Ratio [25]: 0.67
